Reference: ChEMBL document CHEMBL3525980, “Compartmentalization and antiviral effect of efavirenz metabolites in blood plasma, seminal plasma, and cerebrospinal fluid” (Drug Metab Dispos, 2013)
Converted amounts (≈) assume the structure as drawn.

Experiments:
[1] = Seminal plasma protein binding in human treated with 100 mg of efavirenz administered every 4 hrs by ultrafiltration method; format: ADME, cell-free; conditions: male, read-out: PPB (converted)
Summary of the method: (§1)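 Ultrafiltration through 10-kDa membrane of 100 μl sample preincubated 1 h at 37°C, centrifuged at 37°C with filtrate collected every 15 min for 45 min and measured by UPLC-MS/MS. Free level at time zero back-extrapolated by linear regression. […]. For blood plasma, metabolites were spiked into blank plasma lots.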

[2] = test system: Plasma; test: Drug metabolism in human seminal plasma assessed as retention time treated with 100 mg of efavirenz administered every 4 hrs by UPLC-MS/MS analysis; format: ADME, cell-free
[3] = test system: Human immunodeficiency virus 1; test: Antiviral activity against HIV1 expressing Env-green fluorescent fusion protein infected in PBMC assessed as inhibition of viral activity after 72 hrs by flow cytometry analysis; format: functional, organism-based; conditions: Human immunodeficiency virus 1, 72 h
Summary of the method: (§2)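 Activated CD4+ T cells from PBMCs (PHA 0.5 μg/ml, IL-2 100 U/ml, 3 days, 37°C) seeded at 1 × 10^5/well in RPMI + 50% FBS with IL-2. Compound in DMSO (<0.1%) added 3 h before spinoculation with single-round HIV-1 Env-GFP reporter virus. GFP read by flow cytometry after 72 h. Infectivity is fraction unaffected relative to virus-only and no-virus controls.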

[4] = Ratio of drug level in seminal plasma to blood plasma in human treated with 100 mg of efavirenz administered every 4 hrs by UPLC-MS/MS analysis; format: ADME, cell-free; conditions: male
[5] = test system: Plasma; test: Drug metabolism in human seminal plasma assessed as retention time of dihydroxylated metabolites treated with 100 mg of efavirenz administered every 4 hrs by UPLC-MS/MS analysis; format: ADME, cell-free
[6] = Blood plasma concentration in human treated with 100 mg of efavirenz administered […] by UPLC-MS/MS analysis; format: ADME, cell-free
Summary of the method: (§3)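 Patient samples (subjects on once-daily EFV regimen; paired plasma/CSF from 13 participants) extracted and total metabolite levels quantified by UPLC-MS/MS. Fluorinated EFV analog used as internal standard. MRM detection, calibrated linear 0.5–500 ng/ml. Values reported as median (IQR).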

[7] = Seminal plasma concentration in human treated with 100 mg of efavirenz administered every 4 hrs by UPLC-MS/MS analysis; format: ADME, cell-free; conditions: male
[8] = Drug level in human cerebrospinal fluid treated with 100 mg of efavirenz administered […] by UPLC-MS/MS analysis; format: ADME, tissue-based; conditions: read-out: Drug uptake; summary of the method: as §3
[9] = Fraction unbound in human seminal plasma treated with 100 mg of efavirenz administered every 4 hrs by ultrafiltration method; format: ADME; summary of the method: as §1
[10] = Blood plasma protein binding in human treated with 100 mg of efavirenz administered every 4 hrs by ultrafiltration method; format: ADME, cell-free; conditions: read-out: PPB (converted); summary of the method: as §1
[11] = Seminal plasma protein binding in human at 100 mg administered every 4 hrs by ultrafiltration method; format: ADME, cell-free; summary of the method: as §1
[12] = test system: Liver microsome; test: Drug metabolism in human liver microsomes assessed as formation of metabolites with retention time of 1.92 mins at 20 uM by UPLC-MS/MS analysis; format: ADME; conditions: 0.032 h
Summary of the method: (§4)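 Substrate at 20 μM with pooled human liver microsomes (1 mg/mL) in 100 mM potassium phosphate, pH 7.4. 5-min equilibration at 37°C, then NADPH regenerating system added, 60 min at 37°C. Stopped with acetonitrile, liquid–liquid extracted (hexane:ethyl acetate), and dihydroxylated products read by UPLC-MS/MS at MRM m/z 346 > 262.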

[13] = biological target: T1, Cytochrome P450 2B6 (Homo sapiens, UniProt P20813); test: Drug metabolism of the compound assessed as CYP2B6 (unknown origin)-mediated formation of metabolites with retention time of 1.92 mins at 5 uM by UPLC-MS/MS analysis; format: ADME; conditions: 0.032 h
T1 sequence (P20813 whole entry): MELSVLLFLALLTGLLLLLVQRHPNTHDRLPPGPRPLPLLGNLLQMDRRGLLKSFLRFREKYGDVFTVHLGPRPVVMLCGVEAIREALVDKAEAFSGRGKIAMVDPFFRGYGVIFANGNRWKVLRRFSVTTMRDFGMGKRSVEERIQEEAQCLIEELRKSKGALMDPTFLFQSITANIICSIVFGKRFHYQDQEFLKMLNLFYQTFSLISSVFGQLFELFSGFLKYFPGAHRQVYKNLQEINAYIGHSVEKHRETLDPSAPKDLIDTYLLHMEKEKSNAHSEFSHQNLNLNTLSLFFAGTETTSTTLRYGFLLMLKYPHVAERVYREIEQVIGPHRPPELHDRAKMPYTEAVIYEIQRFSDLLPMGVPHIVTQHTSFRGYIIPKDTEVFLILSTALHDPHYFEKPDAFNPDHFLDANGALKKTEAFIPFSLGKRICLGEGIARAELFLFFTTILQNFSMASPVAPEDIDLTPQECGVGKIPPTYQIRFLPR
Summary of the method: (§5)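 cDNA-expressed human CYPs (20 pmol/ml; panel 1A1–3A7) incubated with 5 μM substrate in 100 mM potassium phosphate, pH 7.4. 5-min equilibration at 37°C, then NADPH regenerating system, 60 min at 37°C. Acetonitrile stop, liquid–liquid extraction, UPLC-MS/MS detection of dihydroxylated products. Mean ± SD, n = 3.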

[14] = biological target: T2, Cytochrome P450 2C8 (Homo sapiens, UniProt P10632); test: Drug metabolism of the compound assessed as CYP2C8 (unknown origin)-mediated formation of dihydroxylated metabolites with retention time of 1.92 mins at 5 uM by UPLC-MS/MS analysis; format: ADME; conditions: 0.032 h; summary of the method: as §5
T2 sequence (P10632 whole entry): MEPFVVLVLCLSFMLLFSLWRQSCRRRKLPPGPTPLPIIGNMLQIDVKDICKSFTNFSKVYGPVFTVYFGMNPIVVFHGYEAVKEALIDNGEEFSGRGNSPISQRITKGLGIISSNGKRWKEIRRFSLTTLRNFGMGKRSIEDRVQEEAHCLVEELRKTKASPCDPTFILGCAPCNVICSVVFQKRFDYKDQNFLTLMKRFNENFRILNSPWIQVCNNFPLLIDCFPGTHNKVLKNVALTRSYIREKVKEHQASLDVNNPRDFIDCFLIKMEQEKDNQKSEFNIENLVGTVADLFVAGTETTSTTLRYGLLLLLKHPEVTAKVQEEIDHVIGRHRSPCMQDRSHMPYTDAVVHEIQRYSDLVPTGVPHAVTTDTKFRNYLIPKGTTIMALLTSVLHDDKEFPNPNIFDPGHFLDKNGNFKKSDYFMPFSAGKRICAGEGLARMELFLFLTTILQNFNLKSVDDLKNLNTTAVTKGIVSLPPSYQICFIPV

[15] = test system: Human immunodeficiency virus 1; test: Antiviral activity against HIV1; format: functional, organism-based; summary of the method: as §2
[16] = test system: Plasma; test: Total blood plasma concentration in human; format: ADME, cell-free
[17] = test system: Plasma; test: Total seminal plasma concentration in human; format: ADME, cell-free
[18] = Drug level in human cerebrospinal fluid; format: ADME, tissue-based; summary of the method: as §3
[19] = test system: Plasma; test: Drug metabolism in human blood plasma assessed as formation of N- and O-linked glucuronidated metabolite at 100 mg administered every 4 hrs by UPLC-MS/MS analysis; format: ADME, cell-free
[20] = Drug metabolism in human seminal plasma assessed as formation of N- and O-linked glucuronidated metabolite at 100 mg administered every 4 hrs by UPLC-MS/MS analysis; format: ADME, cell-free
[21] = Blood plasma protein binding in human at 100 mg administered every 4 hrs by ultrafiltration method; format: ADME, cell-free; conditions: read-out: PPB (converted); summary of the method: as §1
[22] = test system: Liver microsome; test: Drug metabolism in human liver microsomes assessed as formation of dihydroxylated metabolites with retention time of 1.56 mins at 20 uM by UPLC-MS/MS analysis; format: ADME; conditions: 0.026 h; summary of the method: as §4
[23] = biological target: T1, Cytochrome P450 2B6; test: Drug metabolism of the compound assessed as CYP2B6 (unknown origin)-mediated formation of dihydroxylated metabolites with retention time of 1.73 mins at 5 uM by UPLC-MS/MS analysis; format: ADME; conditions: 104 s; summary of the method: as §5
[24] = biological target: T3, Cytochrome P450 1A1 (Homo sapiens, UniProt P04798); test: Drug metabolism of the compound assessed as CYP1A1 (unknown origin)-mediated formation of dihydroxylated metabolites with retention time of 1.73 mins at 5 uM by UPLC-MS/MS analysis; format: ADME; conditions: 104 s; summary of the method: as §5
T3 sequence (P04798 whole entry): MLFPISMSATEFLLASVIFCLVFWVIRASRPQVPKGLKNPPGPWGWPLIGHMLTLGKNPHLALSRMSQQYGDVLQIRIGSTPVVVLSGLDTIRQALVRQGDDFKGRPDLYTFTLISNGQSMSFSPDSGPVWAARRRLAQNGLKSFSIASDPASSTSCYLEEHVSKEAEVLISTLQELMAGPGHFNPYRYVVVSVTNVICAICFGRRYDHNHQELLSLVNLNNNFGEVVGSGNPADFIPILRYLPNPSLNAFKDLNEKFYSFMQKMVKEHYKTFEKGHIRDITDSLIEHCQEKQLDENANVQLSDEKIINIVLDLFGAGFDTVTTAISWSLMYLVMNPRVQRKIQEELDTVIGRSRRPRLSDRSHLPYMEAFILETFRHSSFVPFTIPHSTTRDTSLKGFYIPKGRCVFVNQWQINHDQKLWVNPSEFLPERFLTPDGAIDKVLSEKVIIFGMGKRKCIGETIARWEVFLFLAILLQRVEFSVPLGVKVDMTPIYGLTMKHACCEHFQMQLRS

[25] = Ratio of drug level in seminal plasma to blood plasma in human at 100 mg administered every 4 hrs by UPLC-MS/MS analysis; format: ADME, cell-free; conditions: male
[26] = test system: Liver microsome; test: Drug metabolism in human liver microsomes assessed as formation of metabolites with retention time of 1.73 mins at 20 uM by UPLC-MS/MS analysis; format: ADME; conditions: 104 s; summary of the method: as §4
[27] = biological target: T1, Cytochrome P450 2B6; test: Drug metabolism of the compound assessed as CYP2B6 (unknown origin)-mediated formation of dihydroxylated metabolites with retention time of 1.56 mins at 5 uM by UPLC-MS/MS analysis; format: ADME; conditions: 0.026 h; summary of the method: as §5
[28] = biological target: T3, Cytochrome P450 1A1; test: Drug metabolism of the compound assessed as CYP1A1 (unknown origin)-mediated formation of dihydroxylated metabolites with retention time of 1.56 mins at 5 uM by UPLC-MS/MS analysis; format: ADME; conditions: 0.026 h; summary of the method: as §5

Structure (SMILES) | fraction unbound at 4 h [1] | IC50 [3] | Kp at 4 h [4] | concentration [6] | concentration at 4 h [7] | concentration [8] | Cp(f) [9] | fraction unbound at 4 h [10] | Drug metabolism [12] | Drug metabolism [13] | Drug metabolism [14] | other results
O=C1Nc2c(O)cc(Cl)cc2[C@@](C#CC2(O)CC2)(C(F)(F)F)O1 | 0.846 | 2.24 µg/mL (≈ 6.44 µM) | 209 | 5.63 ng/mL | 5.43 ng/mL | 0.375 ng/mL | 4.04 ng/mL | 0.0039 |  |  |  | Retention_time [2]: 1.56 min; Retention time [5]: 1.56 min
O=C1Nc2ccc(Cl)cc2[C@@](C#CC2CC2)(C(F)(F)F)O1 [EFAVIRENZ] |  | 0.00036 µg/mL (≈ 0.00114 µM) |  |  |  |  |  |  | metabolite_detected | metabolite_detected | metabolite_detected | PPB [11]: 95.1%; IC50 [15]: 0.00051 µg/mL (≈ 0.00162 µM); Cp [16]: 2170 ng/mL; Cp [17]: 95 ng/mL; Drug uptake [18]: 19 ng/mL; Drug metabolism [19]: metabolite_detected; Drug metabolism [20]: metabolite_detected; fraction unbound at 4 h [21]: 0.0018
O=C1Nc2cc(O)c(Cl)cc2[C@@](C#CC2CC2)(C(F)(F)F)O1 | 0.619 | 0.0447 µg/mL (≈ 0.135 µM) | 188 | 8.84 ng/mL | 10.2 ng/mL |  | 6.55 ng/mL | 0.0038 | metabolite_detected | metabolite_detected | metabolite_detected | 
O=C1Nc2c(O)cc(Cl)cc2[C@@](C#CC2CC2)(C(F)(F)F)O1 | 0.038 | 0.0422 µg/mL (≈ 0.127 µM) |  | 314 ng/mL | 358 ng/mL | 3.37 ng/mL | 10.16 ng/mL | 0.0003 | metabolite_detected | metabolite_detected |  | Drug metabolism [22]: metabolite_detected; Drug metabolism [23]: metabolite_detected; Drug metabolism [24]: metabolite_detected; Kp at 4 h [25]: 145; Drug metabolism [26]: metabolite_detected; Drug metabolism [27]: metabolite_detected; Drug metabolism [28]: metabolite_detected
